This is an account of results in ChEMBL document CHEMBL3739336, “Identification of dual PPARα/γ agonists and their effects on lipid metabolism” (Bioorg Med Chem, 2015).

Calls of active or inactive are those of the source. The calls are words filed in the database; no cut-off is given here.

Data set [1] addresses Peroxisome proliferator-activated receptor (Homo sapiens) (UniProt P37231+Q07869+Q03181). Nature of the data set: Agonist activity at PPAR in human THP1 cells assessed as induction of ABCG1 expression at 20 uM after 24 hrs by Western blot analysis relative to control. The data set is classed as cell-based. The settings on record: THP-1. In general terms: A western blot detects proteins with antibodies after separation by electrophoresis.

Data set [2] addresses T1, Peroxisome proliferator-activated receptor alpha (Homo sapiens) (UniProt Q07869).
T1 sequence (whole entry): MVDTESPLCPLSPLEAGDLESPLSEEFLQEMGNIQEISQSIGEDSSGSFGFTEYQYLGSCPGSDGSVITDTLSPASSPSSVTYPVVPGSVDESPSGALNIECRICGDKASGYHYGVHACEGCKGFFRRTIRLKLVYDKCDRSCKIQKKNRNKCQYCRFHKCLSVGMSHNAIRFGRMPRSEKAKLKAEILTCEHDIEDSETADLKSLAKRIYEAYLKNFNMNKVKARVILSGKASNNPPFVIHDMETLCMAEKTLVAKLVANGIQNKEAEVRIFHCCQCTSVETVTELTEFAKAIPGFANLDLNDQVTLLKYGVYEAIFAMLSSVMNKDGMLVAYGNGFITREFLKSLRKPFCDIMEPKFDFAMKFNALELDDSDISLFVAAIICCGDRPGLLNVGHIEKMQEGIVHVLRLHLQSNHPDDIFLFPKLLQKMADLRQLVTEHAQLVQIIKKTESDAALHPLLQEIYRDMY
The experiment in a line: Agonist activity at PPARalpha in human HuH7 cells assessed as increase of fatty acid oxidation by measuring CO2 production using […] at 20 uM after 18 hrs by scintillation counting. The format is cell-based. The conditions noted are these: Huh-7.

The target in data set [3] is T2, Peroxisome proliferator-activated receptor gamma (Mus musculus) (UniProt P37238).
T2 sequence (whole entry): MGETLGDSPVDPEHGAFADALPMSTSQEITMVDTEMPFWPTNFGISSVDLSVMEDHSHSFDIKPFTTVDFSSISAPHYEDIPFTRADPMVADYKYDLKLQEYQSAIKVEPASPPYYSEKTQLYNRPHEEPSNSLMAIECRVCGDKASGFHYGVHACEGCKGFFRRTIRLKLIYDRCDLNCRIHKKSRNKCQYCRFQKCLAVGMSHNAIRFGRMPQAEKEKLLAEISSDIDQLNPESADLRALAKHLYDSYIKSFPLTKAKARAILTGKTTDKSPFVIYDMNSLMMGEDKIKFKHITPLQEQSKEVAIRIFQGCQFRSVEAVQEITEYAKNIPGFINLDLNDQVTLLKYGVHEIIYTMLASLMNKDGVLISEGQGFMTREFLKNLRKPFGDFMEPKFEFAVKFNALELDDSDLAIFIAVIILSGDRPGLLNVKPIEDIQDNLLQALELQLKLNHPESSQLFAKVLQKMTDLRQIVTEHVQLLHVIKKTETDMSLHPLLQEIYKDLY
Nature of the data set: Agonist activity at PPARgamma in mouse 3T3-L1 cells assessed as increase of triacylglycerol accumulation at 20 uM after 18 hrs by ORO staining. The data set is classed as cell-based. The essentials: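 Differentiated 3T3-L1 adipocytes on coverslips, treated for 18 h (overnight) with 20 μM or 25 μM. Cells fixed in 4% PFA, rinsed in 60% isopropanol, stained 10 min with Oil Red O (0.5% stock diluted 6/4 in water), then imaged by microscopy for neutral lipid.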

Data set [4] has as its target T1, Peroxisome proliferator-activated receptor alpha (Homo sapiens). The experiment in a line: Agonist activity at PPARalpha in human HuH7 cells assessed as increase of CPT1alpha expression at 20 uM by Western blotting relative to control. The data set is classed as cell-based. The conditions noted are these: Huh-7. The essentials:
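HuH7 hepatoma cells (DMEM/F-12, 10% FCS) incubated overnight ± 20 μM. Whole-cell lysates run on 12% SDS-PAGE and immunoblotted for CPT1α with HRP secondary and ECL. Band intensity normalised to actin; mean ± SEM, n = 3.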

The nature of another data set: in vitro. The conditions noted are these: human, HEK293 cells.

Chain of Peroxisome proliferator-activated receptor (Homo sapiens) (P37231 whole entry, looked up, one chain of several): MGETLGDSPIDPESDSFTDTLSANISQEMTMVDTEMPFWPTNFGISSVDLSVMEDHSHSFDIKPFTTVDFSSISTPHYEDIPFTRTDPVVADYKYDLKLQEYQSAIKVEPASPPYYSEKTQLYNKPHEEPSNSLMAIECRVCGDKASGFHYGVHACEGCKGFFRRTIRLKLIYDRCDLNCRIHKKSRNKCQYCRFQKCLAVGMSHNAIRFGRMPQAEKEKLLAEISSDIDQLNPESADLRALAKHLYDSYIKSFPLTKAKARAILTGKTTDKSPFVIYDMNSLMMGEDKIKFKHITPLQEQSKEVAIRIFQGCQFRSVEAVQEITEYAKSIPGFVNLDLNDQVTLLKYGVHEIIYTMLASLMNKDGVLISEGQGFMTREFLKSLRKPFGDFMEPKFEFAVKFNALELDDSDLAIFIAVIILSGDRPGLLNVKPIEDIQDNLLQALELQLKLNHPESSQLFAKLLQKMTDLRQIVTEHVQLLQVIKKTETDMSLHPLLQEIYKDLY
Chain of Peroxisome proliferator-activated receptor (Homo sapiens) (Q03181 whole entry, looked up, one chain of several): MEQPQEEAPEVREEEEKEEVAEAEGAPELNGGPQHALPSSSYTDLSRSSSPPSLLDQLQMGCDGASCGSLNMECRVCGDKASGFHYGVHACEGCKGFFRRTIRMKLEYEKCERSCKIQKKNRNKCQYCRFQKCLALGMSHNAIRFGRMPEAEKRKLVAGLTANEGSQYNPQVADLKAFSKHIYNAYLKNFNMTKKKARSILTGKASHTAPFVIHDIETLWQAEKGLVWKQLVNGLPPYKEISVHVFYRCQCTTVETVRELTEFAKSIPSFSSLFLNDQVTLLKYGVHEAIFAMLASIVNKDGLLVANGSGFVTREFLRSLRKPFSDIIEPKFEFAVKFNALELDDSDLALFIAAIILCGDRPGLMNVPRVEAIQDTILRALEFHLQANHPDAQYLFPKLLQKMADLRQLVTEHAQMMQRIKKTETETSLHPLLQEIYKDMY

Regarding `CCN(CC)c1ccc(NC(=O)c2ccccc2OCC(=O)N2CCc3ccccc32)cc1`, the results for the fold change (FC) in data set [1] and in data set [4] were 3 and above 2, respectively. Besides, the result in data set [2] was Active. In addition, in data set [3], the Activity amounted to 20%.

`CN(CCOc1ccc(CC2SC(=O)NC2=O)cc1)c1ccccn1` (stereo not given) [ROSIGLITAZONE]: the inhibition (usually the drop in the measured response relative to a control, in per cent) at 100 µM in the data set “in vitro” was below 5%.

Consider `CCOc1ccc2c(=O)c(-c3ccccc3)coc2c1C`, for which, in data set [1], the outcome was inactive.

In the case of `Cc1cccc(Nc2cc(Cl)nc(SCC(=O)O)n2)c1C` [PIRINIXIC ACID], in data set [2], the result was Active. The same compound gave an inhibition at 100 µM in “in vitro” below 5%.

Turning to `Cn1c(Cc2ccccc2)nn(CN2CCC(c3ccccc3)CC2)c1=S`, in data set [1], the fold change (FC) came to 3.

`COc1ccc2c(=O)c(-c3ccccc3)coc2c1C`: the result in data set [1] was inactive.
